Results reported in ChEMBL document CHEMBL1149154, “Comparative molecular field analysis and comparative molecular similarity indices analysis of thalidomide analogues as angiogenesis inhibitors” (2004).

Species: Rattus norvegicus
Experiment: Inhibition of microvessel outgrowth in the rat aortic ring assay
Assay type: functional, Aorta
Set-up: concentration or dose not given beside the values
Outline: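 Aortic 1 mm cross-sections from 6–8-week-old male Sprague–Dawley rats, periadventitial fat removed, embedded between Matrigel layers (37 °C, 5% CO2). Cultured 24 h in EGM-II, then switched to EBM-II with 2% FBS, amphotericin B and gentamicin. Compounds in DMSO added to medium daily for 4 days (vehicle 0.5% DMSO; carboxyamidotriazole positive control). Microvessel growth photographed on day 5.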

Compound | Inhibition [%]
O=C1NCCCC1N1C(=O)c2ccccc2S1(=O)=O (centres undefined) [SUPIDIMIDE] | 4.5
CC(C)CCCC(C)C1CCC2C3CC=C4CC(OC(=O)N5C(=O)CCC(N6C(=O)c7ccccc7C6=O)C5=O)CCC4(C)C3CCC12C (centres undefined) | 50
COc1cc2c(cc1OC)C(=O)N(C1CCC(=O)NC1=O)C2=O (centres undefined) | 23.25
O=C1CCC(N2Cc3ccccc3C2=O)C(=O)N1 (centres undefined) | 11.25
CC(C)(C)OC(=O)C(C(=O)NC(C(=O)O)C(=O)O)N1C(=O)c2ccccc2C1=O (centres undefined) | 13.25
O=C1CCC(N2C(=O)c3ccccc3C2=O)C(=O)N1CO (centres undefined) | 21
O=C1CCC(NC(=O)C(C(=O)O)N2C(=O)c3ccccc3C2=O)C(=O)N1 (centres undefined) | 11.67
O=C(O)CCC(NC(C(=O)O)N1C(=O)c2ccccc2C1=O)C(=O)O (centres undefined) | 25.75
CCC1(N2C(=O)c3cccc([N+](=O)[O-])c3C2=O)C(=O)NC(=O)N(c2ccccc2)C1=O (centres undefined) | 1.75
CC(C)(C)OC(=O)NC(Cc1ccccc1)C(=O)OCN1C(=O)CCC(N2C(=O)c3ccccc3C2=O)C1=O (centres undefined) | 33.75
O=C(O)C(C(=O)O)N1C(=O)c2ccccc2C1=O | -2
O=C(O)CN1C(=O)CCC(N2C(=O)c3ccccc3C2=O)C1=O (centres undefined) | 39.75
CC(C)(C)OC(=O)NCC(=O)OCN1C(=O)CCC(N2C(=O)c3ccccc3C2=O)C1=O (centres undefined) | 40.25
NC(=O)c1ccc[n+](CN2C(=O)CCC(N3C(=O)c4ccccc4C3=O)C2=O)c1.[Cl-] (centres undefined) | 29.67
COCN1C(=O)CCC(N2C(=O)c3ccccc3C2=O)C1=O (centres undefined) | 13
[N-]=[N+]=NCN1C(=O)CCC(N2C(=O)c3ccccc3C2=O)C1=O (centres undefined) | 24.67
O=C1c2c(F)c(F)c(F)c(F)c2C(=O)N1c1cnc(O)nc1O | 15.25
O=C1CCC(N2C(=O)c3cc(O)c(O)cc3C2=O)C(=O)N1 (centres undefined) | 38.75
CCC1(N2C(=O)c3c(F)c(F)c(F)c(F)c3C2=O)C(=O)NC(=O)N(c2ccccc2)C1=O (centres undefined) | 75.75
O=C1CCC(N2C(=O)c3ccccc3C2=O)C(=O)O1 (centres undefined) | 42

Compound | Inhibition [%]
O=C1c2ccccc2C(=O)N1c1cnc(O)nc1O | 5.75
O=C1c2c(F)c(F)c(F)c(F)c2C(=O)N1c1ccc(F)cc1F | 39.75
NC(Cc1ccccc1)C(=O)OCN1C(=O)CCC(N2C(=O)c3ccccc3C2=O)C1=O (centres undefined) | 4
CC(C)CCCC(C)C1CCC2C3CC=C4CC(OC(=O)CN5C(=O)CCC(N6C(=O)c7ccccc7C6=O)C5=O)CCC4(C)C3CCC12C (centres undefined) | 25.25
CC(C(=O)OCN1C(=O)CCC(N2C(=O)c3ccccc3C2=O)C1=O)N(C)C(=O)OC(C)(C)C (centres undefined) | 56.5
O=C1c2ccccc2C(=O)N1c1ccc(F)cc1F | -4.75
Cl.NCC(=O)OCN1C(=O)CCC(N2C(=O)c3ccccc3C2=O)C1=O (centres undefined) | 71.33
O=C1CC(N2C(=O)c3ccccc3C2=O)C(=O)N1 (centres undefined) | 9.75
Cc1ccc(C)c2c1C(=O)N(c1ccc(F)cc1F)C2=O | 18
O=C1CCC(N2C(=O)c3ccc(O)c(O)c3C2=O)C(=O)N1 (centres undefined) | 10.25
O=C1c2cccc([N+](=O)[O-])c2C(=O)N1c1cn(-c2ccccc2)c(=O)[nH]c1=O | -23.33
NC(=O)CCC(C(=O)O)N1C(=O)c2ccccc2C1=O (centres undefined) [2-PHTHALIMIDOGLUTARAMIC ACID] | 1.75
CCOCN1C(=O)CCC(N2C(=O)c3ccccc3C2=O)C1=O (centres undefined) | 32
Nc1cccc2c1C(=O)N(C1CCC(=O)NC1=O)C2=O (centres undefined) [POMALIDOMIDE] | 5.5
NC(=O)C(CCC(=O)O)N1C(=O)c2ccccc2C1=O (centres undefined) | 15.25
O=C(O)CCC(C(=O)O)N1C(=O)c2ccccc2C1=O (centres undefined) | 10.75
CC(C)C(N)C(=O)OCN1C(=O)CCC(N2C(=O)c3ccccc3C2=O)C1=O.Cl (centres undefined) | 88
O=C1NC(=O)C(N2C(=O)c3ccccc3C2=O)CC1O (centres undefined) | 3.75
CCC1(N2C(=O)c3ccccc3C2=O)C(=O)NC(=O)N(c2ccccc2)C1=O (centres undefined) | -0.5
